Sampled rows, rich in hits. Any-hit rate of the full collection: about 2.6%.
CHT inh: inhibitors of human choline transporter CHT; High affinity choline transporter 1 (Homo sapiens), Q9GZV3; CHT-expressing cells, membrane potential dye, choline response; active compounds read low; B-score at 10 µM; actives 0.86% (n = 310,000);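 active means B-score over 3 SD under the library average, and starting fluorescence ratio not unusually high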;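 further: choline stimulus applied at its EC90 after an EC20 pre-addition; B-score computed on integrated fluorescence ratio after choline addition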
Cl transport mod: KCC2 cotransporter modulators, thallium flux, primary screen, cell-based, HEK293 KCC2, FluoZin-2 fluorescence, MLSMR; B-score of Tl+ flux slope (higher = more flux/activation; lower = inhibition) at 10 µM; Solute carrier family 12 member 5 (Homo sapiens), Q9H2X9; AID 1456, 2008; KCC2 cells, thallium flux FluoZin-2 fluorescence; actives 2.2% (n = 190,000);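 active means thallium flux slope and its plate-corrected score both differing from the plate sample mean at a set confidence after two filtering rounds, in either direction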;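 further: slope of fluorescence scaled to starting intensity during 10 to 20 s after thallium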
CHT PAM: CHT positive allosteric modulators, primary screen, cell-based, membrane potential dye, choline EC20. CHT-expressing cells; active compounds read high; LV-AA mutant CHT in HEK293 cells. actives 0.49% (n = 310,000). AID 488977, 2010. B-score at 10 µM;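 active means initial fluorescence not abnormally high and integrated response B-score, plate-corrected, over 3 SD above library mean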
Rad51 HR inh: human RAD51 strand exchange inhibitors, primary screen, biochemical, fluorescence | hRad51 DNA strand exchange, fluorescence dequenching | actives 0.085% (n = 200,000) | DNA repair protein RAD51 homolog 1 (Homo sapiens), Q06609 | inhibition, % at 10 µM;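 active means inhibition above 40% at the single screening dose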
Target sequence (Q06609 whole entry, looked up): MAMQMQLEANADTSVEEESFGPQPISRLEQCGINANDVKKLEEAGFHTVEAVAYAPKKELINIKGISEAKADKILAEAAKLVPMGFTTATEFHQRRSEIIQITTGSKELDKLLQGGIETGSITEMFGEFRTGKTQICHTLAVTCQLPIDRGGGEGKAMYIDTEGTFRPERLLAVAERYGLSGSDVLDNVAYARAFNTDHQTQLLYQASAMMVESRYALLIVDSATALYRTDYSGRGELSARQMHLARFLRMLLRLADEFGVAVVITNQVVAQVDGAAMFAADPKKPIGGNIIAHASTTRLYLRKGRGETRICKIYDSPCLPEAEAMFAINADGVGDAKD
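System: hRad51 filaments on single-stranded DNA; reagent: Fluorescein- and BHQ1-tagged 47-mer duplex; compound dosing: one concentration, 10 µM final; timing: filaments 15 min 37 °C, then compound 30 min; measured by: fluorescein emission 520 nm, excitation 485 nm; benchmarks: per-plate controls and blanks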
CHT block conf: CHT inhibitors, confirmation, cell-based, membrane potential dye, duplicate; CHT-expressing cells, choline membrane potential dye; LV-to-AA substituted CHT, HEK293 cells; shares compounds with CHT inh; AID 493221, 2011; CHT activity remaining % of control (active compounds read low), % at 10 µM; actives 70% (n = 2,400);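 active means choline transporter activity left, mean of duplicates at 10 µM, below buffer-only control mean minus 3 SD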;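 further: depolarization triggered by choline at its EC90 following an EC20 pre-addition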
HEK293 CHT ctr: membrane potential effects in parental HEK293, counter-screen for CHT inhibitor project, cell-based, membrane potential dye; shares compounds with CHT inh; choline response; active = decrease or increase beyond buffer ±3SD; membrane potential ratio readout (active if shifted either direction beyond buffer ±3SD; no single direction) at 10 µM; actives 4% (n = 2,400); AID 493222, 2011;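 further: parental cells lack the transporter so any hit is non-specific; ratio is peak minus trough fluorescence over baseline after EC90 choline challenge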
A number is an active result; i = inactive; nt = not tested or not shown.

SMILES	CHT inh	Cl transport mod	CHT PAM	Rad51 HR inh	CHT block conf	HEK293 CHT ctr
CCN(Cc1ccncc1)C(=O)c1cc(COc2c(C)cccc2C)on1	-5.45	nt	i	nt	52.6%	i
CCOC(=O)c1c(C)n(C)c2cc(Br)c(C)cc12	i	nt	i	i	nt	nt
CCOC(=O)Cn1nc(NC(=O)c2ccc3c(c2)OCO3)cc1C	i	nt	i	nt	nt	nt
CCOC(=O)C1=C(CC)OC(N)=C(C#N)C1c1cc(OC)ccc1OC (stereo unspecified)	-13	i	i	i	i	i
CCCn1c2ccccc2c2cnn(CC(=O)NCCN(C)C)c(=O)c21	-8	nt	i	nt	19%	i
Oc1cccc(NC(=S)N=Nc2c(O)[nH]c3ccccc23)c1	i	i	i	i	nt	nt
Cc1ccc(C(=O)Nc2ccc(Cc3ccncc3)cc2)cc1[N+](=O)[O-]	-5.56	i	i	nt	i	i
CCCn1c2ccccc2c2cnn(CC(=O)NCCN(CC)CC)c(=O)c21	-9.1	nt	i	nt	-3.9%	i
O=[N+]([O-])c1cc(C(F)(F)F)cc([N+](=O)[O-])c1NCCN1CCNCC1	i	nt	i	nt	nt	nt
CCc1nnc(NC(=O)c2nc(S(=O)(=O)Cc3ccc(C)cc3)ncc2Cl)s1	-8.3	nt	i	nt	31.9%	i
Cc1sc(NC(=O)c2ccco2)nc1-c1ccccc1	-9.22	i	i	i	53.2%	i
CCOc1cc(C(=O)N=c2sccn2C)cc(Br)c1OC	i	nt	i	nt	nt	nt
CCc1ccc(S(=O)(=O)c2n[nH]n3c2nc(=O)c2ccccc23)cc1	-4.9	i	i	i	8.6%	i
O=C(CCCOc1ccc(Cl)cc1Cl)N1CCCc2ccccc21	i	i	i	i	nt	nt
COC(=O)Cc1c(C)c2ccc(O)c(CNCc3ccc(OC)c(OC)c3)c2oc1=O	i	nt	i	nt	nt	nt
COc1cc2c(cc1OC)C(c1ccc(-c3ccc(Cl)c(Cl)c3)o1)=NCC2	i	nt	i	i	nt	nt
CCc1ccc(CNC(=O)CCn2ccc3cc(S(=O)(=O)N4CCCC4)ccc32)cc1	i	nt	i	nt	nt	nt
CCN(CC(=O)Nc1ccc(NC(C)=O)cc1)C(=O)COc1ccccc1Cc1ccccc1	i	nt	i	nt	nt	nt
C=C1c2ccccc2NC(=O)N1c1ccc(OC)cc1	i	i	i	i	nt	nt
O=C(Nc1ccc(S(=O)(=O)NC2=NCCCCC2)cc1)c1ccc(Cl)cc1Cl	-12	nt	i	nt	-7.3%	i
O=C(O)Cn1c2c(c3ccccc31)CSc1ccc(Cl)cc1-2	i	nt	i	nt	nt	nt
O=S(=O)(NCCN1CCOCC1)c1cccs1	-9.3	i	i	i	i	i
CCOc1ccc(C(=O)C(CCC(CN(C)C)C(=O)c2ccc(OCC)cc2)CN(C)C)cc1 (stereo unspecified)	nt	i	nt	i	nt	nt
CC(C)OC(=O)c1cccc(-c2ccc(C=O)o2)c1	-5.23	i	i	i	56.3%	i
O=C(O)C(=O)Cc1c[nH]c2ccccc12	i	i	i	i	nt	nt
SMILES	CHT inh	Cl transport mod	CHT PAM	Rad51 HR inh	CHT block conf	HEK293 CHT ctr
Cc1cccc(N2CCN(C(=O)COc3cc(=O)n(C)c4ccccc34)CC2)c1C	-13	i	i	i	31%	i
Cn1c(CNC(=O)c2ccccc2F)nnc1SCc1nc2ccccc2c(=O)[nH]1	i	i	i	i	nt	nt
CC1CCN(C(=O)CCCOc2cc(=O)n(C)c3ccccc23)CC1	-5.9	i	i	i	69%	i
COc1ccc(-n2c(-c3ccccc3)nnc2-c2ccc(Cl)cc2)cc1	i	nt	i	i	nt	nt
CCCCn1c(SCC(=O)Nc2cccc(OC)c2)nc2ccc(N3CCOCC3)cc2c1=O	-6	i	i	i	62%	i
O=C(CSc1ncn[nH]1)Nc1ccccc1Sc1ccccc1	i	i	i	i	nt	nt
COc1cccc(/C=C2\SC(=S)N(NC(=O)c3ccncc3)C2=O)c1	-8.67	i	i	i	5.2%	i
CC1CN(C(=O)CSc2nnc(-c3ccccc3)o2)CC(C)O1 (stereo unspecified)	i	nt	i	nt	nt	nt
COc1ccc(NC(=O)CSc2nccn2Cc2ccccc2)cc1	-5.26	nt	i	nt	56.2%	i
CCCc1cc2c(=O)c(-c3ccccn3)c(C)oc2cc1O	-12.2	i	i	i	9.4%	i
CC(C)(C)CC(=O)NCCc1csc(-c2ccccc2)n1	-5.3	i	i	nt	55%	i
COc1ccc(OC)c(/C=C2\SC(=S)N(NS(=O)(=O)c3ccccc3)C2=O)c1	-6.26	nt	i	nt	56.9%	i
CNCc1c(OCc2ccc(F)cc2)ccc2ccccc12	-7.93	i	i	i	41.0%	-13.3
CC1CCCCC1NC(=O)c1cccc(N2C(=O)C3C4C=CC(C4)C3C2=O)c1 (stereo unspecified)	-8.4	nt	i	nt	28%	i
Fc1ccc(Nc2nnc(C(F)(F)F)s2)cc1Cl	-5.2	nt	i	i	51%	i
COC(=O)[C@]1(CC(C)C)N[C@H](c2ccc(SC3CCCCC3)c(OC)c2)[C@@H]2C(=O)N(C)C(=O)[C@@H]21	i	nt	i	nt	nt	nt
COc1cc(CN(C)Cc2cc(=O)n3ccsc3n2)ccc1OC(F)F	-5.6	i	i	i	59%	i
O=C(NNc1ccc(C(F)(F)F)cc1[N+](=O)[O-])c1ccc(NS(=O)(=O)c2ccc(F)cc2)cc1	-10	i	i	i	52%	i
COc1ccc(-c2noc(CSc3nc4sc(C)c(C)c4c(=O)n3-c3ccccc3)n2)cc1OC	i	nt	i	i	nt	nt
COc1ccc2[nH]c(C(=O)N(C)Cc3ccccc3)c(C)c2c1	i	nt	i	nt	nt	nt
COC(=O)c1sc(NC(=O)c2ccc([N+](=O)[O-])o2)c(C#N)c1C	-8	i	i	i	62%	2.5
COc1ccc2c(c1)c(C(O)CN1CCC(Cc3ccccc3)CC1)c(C)n2C (stereo unspecified)	-10.7	i	i	nt	21.9%	i
Cc1ccnc(NS(=O)(=O)c2ccc(NC(=O)c3ccc(Cl)cc3[N+](=O)[O-])cc2)n1	-5.46	nt	i	nt	51.2%	i
Cc1noc(/C=C/c2cccs2)c1S(=O)(=O)N1CCC(C(=O)NCCCN2CCCC(C)C2)CC1 (stereo unspecified)	i	i	i	nt	i	i

High-throughput results deposited in PubChem BioAssay by several laboratories.
